# From PubChem
# NR2E3 ag-1: activates human NR2E3 receptor; Q9Y5X4; CHO-S Gal4-NCOR/VP16-NR2E3 two-hybrid, luciferase; inhibition of corepressor binding, % at 3.98 µM; actives 0.35% (n = 360,000);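 active means inhibition above the mean of all tested compounds plus 3 SD, cut at about 70% in these data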;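 further: 0% = DMSO with NR2E3 transfected cells and 100% = cells lacking NR2E3 construct; higher means lower luciferase signal from less NR2E3 corepressor binding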
# NR2E3 ag-2: activates human photoreceptor nuclear receptor NR2E3. GST-NR2E3/biotin-RetCOR TR-FRET, 1536-well. inhibition of corepressor binding, % at 4.78 µM. actives 0.12% (n = 320,000). Q9Y5X4;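 active means percent inhibition above the cutoff of mean plus 3 SD of all tested compounds, set per screening campaign, cut at about 20% in these data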;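 further: 0% = DMSO wells and 100% = biotin wells as full block of FRET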
#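 System: GST-NR2E3 and biotin-RetCOR proteins; probe or stimulus: 7 nM biotin-RetCOR; doses: compound at 4.8 µM, single dose; schedule: Compound–protein incubation for 5 h at 4 °C; detection: time-resolved FRET; read-out: percent inhibition; controls: biotin wells as high control, 0.6% DMSO wells as low control; format: 1536-well plates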
# PP1 inh: PP1-alpha (human) inhibition in PP5 counter-screen; purified PP1alpha, OMFP fluorescence; inhibition, % at 6.7 µM; actives 0.9% (n = 320,000); AID 2235;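 active means inhibition above the mean inhibition of all tested compounds plus 3 SD, computed separately for each screening campaign, cut at about 15% in these data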
# PP5 inh: PP5 (human) phosphatase inhibition. inhibition, % at 6.7 µM. actives 0.18% (n = 320,000). P53041. AID 1987. purified PP5c, OMFP substrate fluorescence;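 active means inhibition above the campaign's mean inhibition across all tested compounds plus 3 SD, cut at about 9.5% in these data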;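 further: 0% = DMSO only and 100% = 100 µM cantharidin control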
# Target sequence (P53041 whole entry, looked up): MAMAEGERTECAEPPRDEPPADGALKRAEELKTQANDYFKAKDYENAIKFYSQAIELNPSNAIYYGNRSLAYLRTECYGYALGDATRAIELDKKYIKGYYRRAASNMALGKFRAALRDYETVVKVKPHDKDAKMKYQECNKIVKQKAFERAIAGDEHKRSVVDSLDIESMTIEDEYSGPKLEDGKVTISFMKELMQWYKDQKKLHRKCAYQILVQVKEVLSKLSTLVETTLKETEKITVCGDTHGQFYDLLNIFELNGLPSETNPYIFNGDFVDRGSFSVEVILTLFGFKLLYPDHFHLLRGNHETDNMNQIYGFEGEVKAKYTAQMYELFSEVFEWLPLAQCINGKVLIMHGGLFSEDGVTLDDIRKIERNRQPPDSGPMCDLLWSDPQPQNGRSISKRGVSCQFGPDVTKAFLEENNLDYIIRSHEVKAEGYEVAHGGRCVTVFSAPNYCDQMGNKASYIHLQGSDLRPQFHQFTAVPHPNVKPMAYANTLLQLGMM
# * marks the source's active call; other numbers are inactive results; · = not tested or not shown. A selection: hits, their analogues and other compounds. The true share with any hit is near 1.3%.
SMILES,NR2E3 ag-1,NR2E3 ag-2,PP1 inh,PP5 inh
C=C(C)C(=O)Nc1cccc(C2=NOC3(C2)C[C@@H](C(N)=O)N(C(=O)C(=C)C)C3)c1 (some centres undefined),14,-21,5,1
CCN(CC)CCOc1ccc(/C(=C(\Cl)c2ccccc2)c2ccccc2)cc1,13,3,18*,3
CCOC(=O)C1(CCCc2ccccc2)CCN(C(=O)c2cc(C)nn2CC)CC1,-15,3,0,3
COc1ccc(NC(=O)C2C3C=CC(O3)C2C(=O)O)cc1 (centres undefined),-1,1,-1,7
CCc1csc(CCNC(=O)C2CCC(=O)N(CCc3cccc(F)c3)C2)n1 (centres undefined),-8,·,·,·
COC(=O)N/N=C/c1cc(N=Nc2ccccc2)ccc1O,-96,-1,-4,1
CCOC(=O)CC(=O)CSc1nc(-c2ccccc2)cc(-c2ccccc2)c1C#N,-4,2,17*,1
COc1c(/C=N/Nc2ccc(C(=O)O)cc2)c(CCN(C)C(C)=O)cc2c1OCO2,-42,1,-2,3
O=C(c1ccc(F)cc1F)N1CCCN(c2nc(-c3ccccc3)ns2)CC1,-22,-3,-1,2
O=C(Nc1ccc(NC(=O)c2ccco2)nc1)c1ccco1,-98,-4,-2,0
COc1ccccc1OC(=O)CCN1c2ccccc2Sc2ccccc21,8,-4,7,2
O=S(=O)(NCc1cn2ccsc2n1)c1ccc(Oc2ccccc2)cc1,88*,-1,-2,1
Cc1ccsc1C(=O)N1CCC1(C)C(=O)NS(=O)(=O)c1ccc(C#N)cc1 (centres undefined),-4,·,·,·
Cc1c(C(=O)N(Cc2ccccc2)C(C)C)oc2ccc(S(=O)(=O)N3CCOCC3)cc12,-5,0,4,1
CCC/C=C/c1ccc(CN2C(CC(C)C)C(=O)N(Cc3cn(CC4CCCCC4)nn3)CCS2(=O)=O)cc1 (centres undefined),4,·,·,·
O=C(/C=C/c1ccc(OCCCF)cc1)Nc1ccnc(-c2ccncc2)n1,-12,0,16*,3
CCC(Sc1nc2ccsc2c(=O)n1Cc1ccc(C(=O)O)cc1)C(=O)Nc1ccc(C)c(Cl)c1 (centres undefined),-17,2,17*,3
C#CCOCCOCCOCCNc1nc(N2CCN(C(=O)[C@H]([C@@H](C)CC)n3cc(CCCCN)nn3)CC2)nc(N2CCN(C(=O)[C@H]([C@@H](C)CC)n3cc(CCCN=C(N)N)nn3)CC2)n1,-20,2,4,1
N#CCC(CNc1ncc(C(F)(F)F)cc1Cl)OC(=O)c1ccc(Cl)cc1Cl (centres undefined),-4,2,0,5
Cc1cc(SCn2nnc3ccccc3c2=O)nc2ccccc12,-10,-4,0,1
COc1cc([N+](=O)[O-])cc(/C=N/NC(=O)c2ccc(C)nc2)c1O,-28,-4,24*,5
O=C(O)C1C2C=CC(O2)C1C(=O)Nc1ccc(S(=O)(=O)Nc2ccccc2)cc1 (centres undefined),24,6,-2,1
NC(=O)[C@H](Cc1cc2ccccc2s1)NC(=O)[C@@H]1CC2(CC(c3cccc(NC(=O)[C@@H]4CCC(=O)N4)c3)=NO2)CN1C(=O)/C=C/Sc1ccccc1 (some centres undefined),-19,-2,17*,1
N/C(=N\c1nc2c(c(=O)[nH]1)CCC2)Nc1cccc(Cl)c1,6,-3,2,0
C[C@@H]1CC[C@]2(C(=O)O)CC[C@]3(C)C(=CCC4[C@]56CC[C@@](O)(OC5)C(C)(C)C6CC[C@]43C)C2[C@H]1C (some centres undefined),94*,-3,12,2
SMILES,NR2E3 ag-1,NR2E3 ag-2,PP1 inh,PP5 inh
NNc1nc(-c2ccccc2Cl)nc2sc3c(c12)CCCC3,-103,-4,0,1
CCCCc1c(C)nn(-c2nnc3c4ccccc4n(C)c3n2)c1C,-70,0,17*,0
CCOP(=O)(OCC)C(NC(=O)Nc1ccc(Cl)c(Cl)c1)C(N)=O (centres undefined),-3,0,17*,0
Cc1noc(C)c1CSCC(=O)N1CCN(c2ccc(F)cc2)CC1,18,0,-3,3
CC(=O)Nc1ccc(S(=O)(=O)NC2CC(=O)N(c3ccc(C)c(C)c3)C2)cc1 (centres undefined),16,2,-1,1
Oc1ccc(CN2CCc3ccccc3C2)c2cccnc12,-9,2,15*,9
Cc1cc(-c2ccc(N=Nc3c(S(=O)(=O)O)cc4cc(S(=O)(=O)O)cc(N)c4c3O)c(C)c2)ccc1N=Nc1c(S(=O)(=O)O)cc2cc(S(=O)(=O)O)cc(N)c2c1O,·,-183,76*,18*
COC(=O)CCCC1=CC2=CC(=O)C(C)(OC(=O)c3cccs3)C(=O)C2=CN1Cc1ccc2c(c1)OCO2 (centres undefined),-4,2,18*,2
Cc1cc(C(=O)NCc2ccco2)c2ccccc2n1,-17,4,11,-5
COc1ccccc1N1CCN(Cc2cc(=O)n3ccsc3n2)CC1,14,-1,-2,0
Nc1cccc2c(=O)c3ccccc3[nH]c12,-7,-8,16*,2
N#CC(C#N)=C(Nc1ccc(F)cc1)SCc1cccc(Br)c1,94*,2,7,4
CCN(CC)C(=O)CSc1nc(-c2cccs2)cc(-c2cccs2)c1C#N,-11,5,16*,0
CCN(CC)c1ccc(-c2sc(Nc3ccccc3)n[n+]2-c2ccc(F)cc2)cc1,-46,7,17*,4
CCN(CC)CCOC(=O)c1ccc(N/C=C(/C#N)c2nc(-c3cc4ccccc4oc3=O)cs2)cc1,-50,·,·,·
COc1cccc(C2=Nc3cccc4cccc(c34)N2)c1,2,0,17*,4
Cc1ccc(NC(=S)NNc2ccc([N+](=O)[O-])cc2S(=O)(=O)Nc2ccccc2C(=O)O)cc1C,-19,5,17*,10
Cc1cc(-c2csc(NC(=O)c3ccc(C#N)cc3)n2)c(C)n1Cc1ccco1,-12,-3,17*,0
C[C@H]1[C@H](C)CC[C@]2(C(=O)O)CC[C@]3(C)C(=CC[C@@H]4[C@@]5(C)C[C@@H](O)[C@H](O)C(C)(C)[C@@H]5CC[C@]43C)[C@H]12,94*,3,-3,-4
COc1cccc(C(=O)Nc2ccc3c(c2)C(=O)c2ccccc2C3=O)c1,-55,-11,33*,2
COc1ccccc1CNC(=O)Cn1cc(Br)ccc1=O,-18,3,0,4
CCN(CC)c1ccc(/C=N/NC(=O)c2nnn(-c3nonc3N)c2-c2ccc(C)cc2)cc1,-15,0,8,4
CCCCC1=CC2=C(c3ccco3)C(=O)C(C)(OC(=O)c3ccc(OC)cc3)C(=O)C2=CN1Cc1ccco1 (centres undefined),-35,17,16*,2
COc1cc(OC)cc(-n2nnnc2SCC(=O)N2CCCC2)c1,21,-4,16*,2
O=C(NC1CCCCC1)C(c1ccncc1)N(Cc1ccccc1)C(=O)c1ccc(-c2ccccc2)[nH]1 (centres undefined),-15,3,16*,1
CCCCn1c(N)c(N(CCC(C)C)C(=O)C2CCCN(C(=O)c3ccc(Cl)cc3)C2)c(=O)[nH]c1=O (centres undefined),-19,0,-5,0
